DAGLB inhibitor = diacylglycerol lipase beta (human) inhibition; inhibition, % at 5.17 µM; HEK293T DAGLB membrane lysate, EnzChek fluorogenic substrate; Q8NCG7; hit rate 0.059% among 340,000; in the data active means inhibition above about 34%;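 further: 0% = enzyme with vehicle and 100% = wells lacking enzyme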
Target sequence (Q8NCG7 whole entry, looked up): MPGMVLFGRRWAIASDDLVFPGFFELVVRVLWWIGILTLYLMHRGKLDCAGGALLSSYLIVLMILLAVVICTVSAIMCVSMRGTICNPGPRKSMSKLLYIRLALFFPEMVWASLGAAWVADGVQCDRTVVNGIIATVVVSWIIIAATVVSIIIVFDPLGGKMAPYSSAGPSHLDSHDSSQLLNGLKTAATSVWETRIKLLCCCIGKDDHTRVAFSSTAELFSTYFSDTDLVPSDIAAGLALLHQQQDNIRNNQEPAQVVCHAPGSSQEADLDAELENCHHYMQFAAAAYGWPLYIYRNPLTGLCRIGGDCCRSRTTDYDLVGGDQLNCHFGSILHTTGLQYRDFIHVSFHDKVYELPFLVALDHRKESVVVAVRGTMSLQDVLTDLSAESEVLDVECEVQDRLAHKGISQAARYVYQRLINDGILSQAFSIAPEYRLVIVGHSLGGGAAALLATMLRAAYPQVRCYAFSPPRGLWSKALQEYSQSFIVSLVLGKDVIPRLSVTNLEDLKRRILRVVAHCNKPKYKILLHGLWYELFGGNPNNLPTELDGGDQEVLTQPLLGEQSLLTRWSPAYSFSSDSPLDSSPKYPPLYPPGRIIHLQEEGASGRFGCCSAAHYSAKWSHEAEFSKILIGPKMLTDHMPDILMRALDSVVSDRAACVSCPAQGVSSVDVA
Myeloid diff 2 = compounds promoting myeloid differentiation | calls only at 10 µM | ER-HoxA9 myeloid progenitors, lysozyme-GFP differentiation, flow cytometry | AID 624256 | hit rate 1% among 360,000;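 active means normalized GFP-positive differentiation at or above the plate's own cutoff, the solvent-only control mean plus 3 SD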;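 further: cells exposed to compound for four days before flow analysis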
MIN6 prolif = MIN6 beta-cell proliferation induction; hit rate 0.29% among 330,000; proliferation, % at 10 µM; MIN6 cells proliferation, ATPlite luminescence, 48 h; cells starved in 0.2% serum; 100% = growth in 10% serum;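 active means compounds whose signal lies at least 3.5 SD above the mean of all wells on their plate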;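 further: 0% = DMSO-treated cells in low-serum medium and 100% = 10% serum control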
MT1-MMP act inh = MT1-MMP (human) activation inhibition; P50281; HT1080 RFP-PRO-GFP cells, GFP/RFP ratio fluorescence, overnight; percent of plate control window, DMSO zero; GFP/RFP ratio change, % at 20 µM; hit rate 0.061% among 360,000;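 active means GFP/RFP ratio change of at least 30% with cell ATP level not reduced by more than half and red fluorescence within 50% of control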
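Read-out: GFP/RFP fluorescence ratio; Test system: RFP-PRO-GFP reporter HT1080 cells; Compound dosing: single-point 20 µM compound, 1% DMSO; Times: overnight compound exposure at 37 °C.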
NRP1-CendR mod = NRP-1/CendR interaction modulation | O14786 | FAM-RPARPAR peptide binding to NRP-1, fluorescence polarization | inhibition, % at 25 µM | hit rate 0.85% among 360,000;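 active means inhibition or corrected inhibition above about 18%, plus a signal ratio from 0.5 to 1.5, limit read from the data, passing the limit was not always enough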
SENP1 inh = SENP1 (human) catalytic domain inhibition; recombinant SENP1 catalytic domain, CyPet-SUMO1-YPet FRET cleavage; inhibition, % at 10 µM; Q9P0U3; hit rate 0.21% among 360,000;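 active means inhibition at least 30% at 10 µM, raw YFP signal under a set limit, fluorescence ratio 0.5 to 1.5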;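 further: 0% = enzyme with DMSO and 100% = no enzyme wells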
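material = recombinant human SENP1 catalytic domain, His6-tagged | quantity = 20 pM enzyme | reagent = 25 nM SUMO1 FRET substrate | compound dosing = 10 µM single point, 0.5% DMSO | timing = 50 min enzyme reaction, room temperature, light-protected | detection = FRET, CFP and YFP emission | control set = no-enzyme low, enzyme-DMSO high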
* = called active by the depositor; i = inactive; ? = inconclusive; · = not tested or not shown; + = active, no number. Rows were chosen to be rich in hits. Some 2.4% of all compounds tested hit in one or more screens of this group.

SMILES	DAGLB inhibitor	Myeloid diff 2	MIN6 prolif	MT1-MMP act inh	NRP1-CendR mod	SENP1 inh
CCOC(=O)Cc1c(C)c2c(C)[nH]nc2oc1=O	0	i	-3	3	43*	-12
CCCCCCCN1CCC(=O)N([C@H](CO)c2ccccc2)CC1	0	i	-3	4	1	0
Fc1ccc(Nc2nnc(-c3ccncc3)s2)cc1Cl	·	i	·	1	35*	2
S=C(NCCC(c1ccccc1)c1ccccc1)Nc1cccc(Cl)c1	-7	i	-6	1	8	-1
CCCCC(O)(CCCC)C(=O)NN(C(=O)OC)c1ccccc1	-1	i	0	4	31*	2
CCC(C)NCCOc1cc(C)cc(C)c1C (stereo unspecified)	-2	i	1	2	1	0
O=C(OCc1ccccc1)N1CCC2CC1c1ccc(Cl)cc12 (stereo unspecified)	-12	+	·	10	0	0
COCC1CCN(Cc2nc(Cc3ccccc3Cl)no2)CC1	0	i	-2	-2	21*	0
Cc1ccc(C(=O)C[n+]2cccc3cc(C)ccc32)cc1	-4	+	-3	-82	-17	-25
COc1ccc(C(=O)Nc2ccccc2C(=O)NCCN2CCOCC2)cc1	-2	i	-1	2	3	1
O=C(Nc1nnc(C2CC2)s1)c1cccs1	0	i	-1	1	25*	1
COCCN=C1N[C@@H](c2ccc(Br)cc2)C(C(=O)OC)=C(C)N1Cc1ccccc1	-4	+	-9	-3	8	-3
Cc1ccc(S(=O)(=O)NC2=C(N3CCN(Cc4ccccc4)CC3)C(=O)c3ccccc3C2=O)cc1	11	+	0	7	6	-11
CCn1c2ccc(F)cc2c2nc3ccccc3nc21	-10	+	0	-1	3	-22
CCOC(=O)N1CCN(C(=O)C[C@@H]2C[C@@]3(C(=O)OC)CC(C)(C)CC=C3N(CCc3ccc(OC)c(OC)c3)C2=O)CC1	·	i	·	5	5	4
CC(C)(C)n1ncc2c(=O)n(Cc3ccc(Cl)c(Cl)c3)cnc21	0	+	-5	-1	-4	1
CCOC(=O)[C@H]1[C@H]2COc3ccc(Cl)cc3[C@@H]2N2C(=O)[C@@H](CO)NC(=O)[C@@]12C	-1	i	1	2	-2	0
O=C(Nc1ccc(N2CCCC2)c(Cl)c1)c1cccnc1	2	i	-4	-3	-16	-8
O=C(CSc1nnc(-c2cccnc2)n1CCN1CCCCC1)Nc1cccc(Cl)c1	0	i	0	-3	-5	2
Cc1cc(NS(=O)(=O)c2ccc(NC(=O)/C=C/c3ccccc3Cl)cc2)no1	6	i	-3	8	-3	0
Nc1ccccc1-c1nnn(CC(=O)N2CCCc3ccccc32)n1	-2	i	-2	-1	17	1
CCCCNC(=O)CO/N=C(\C)c1cc2ccccc2o1	-3	+	-2	1	0	1
COc1ccc(C)cc1Nc1n[n+](-c2ccccc2)c(-c2cc([N+](=O)[O-])cc(OC)c2O)s1	3	+	-3	-6	152	43*
CC(=O)c1cccc(NC(=O)C(C)OC(=O)c2ccc3ncsc3c2)c1 (stereo unspecified)	-1	+	9	1	10	-32
C[C@H](NC(=O)c1nc[nH]c1C(=O)N(C)Cc1ccccc1)C(=O)OC(C)(C)C	-4	i	1	2	5	2
SMILES	DAGLB inhibitor	Myeloid diff 2	MIN6 prolif	MT1-MMP act inh	NRP1-CendR mod	SENP1 inh
CCCn1nc(C(=O)Nc2nc(-c3ccccn3)cs2)c2ccccc2c1=O	-3	+	-5	6	-14	-4
CCCCN(C(=O)c1ccc(-c2ccc([N+](=O)[O-])cc2)o1)c1c(N)n(CCCC)c(=O)[nH]c1=O	6	·	-2	-5	-1	-18
Cc1ccc(O)c(NC(=O)c2ccc3c(c2)C(=O)N(Cc2cccnc2)C3=O)c1	-2	+	0	-8	-15	6
Cc1ccc(OCC(=O)Nc2ccc(N3CCN(C(=O)c4ccco4)CC3)cc2)cc1C	1	+	-3	1	2	0
COc1c2ccc(C(=O)NCCCCc3ccccc3)cc2nn1C	2	+	1	2	4	0
COc1ccc2c(Cl)c(C(=O)NCCc3ccc(S(N)(=O)=O)cc3)sc2c1	-2	i	0	1	10	-1
Cc1cc(C)nc(NC2=NCC(=O)N2c2ccc(F)c(Cl)c2)n1	0	i	5	2	7	1
COc1ccc(OCCNC(=O)Nc2cc(F)c(F)cc2Cl)cc1	-4	i	0	-3	6	1
CCCn1nc([N+](=O)[O-])c(C(C#N)c2nc3ccccc3o2)c(Cl)c1=O (stereo unspecified)	70*	i	-7	21	-1	2
CN(Cc1ccccc1)C(=O)c1nc[nH]c1C(=O)N1CCN(c2ccccc2)CC1	-1	i	-3	4	9	-2
CCCCC1=CC2=C(c3ccco3)C(=O)C(C)(OC(=O)c3ccc(OC)cc3)C(=O)C2=CN1CCOC (stereo unspecified)	4	i	-5	-29	28*	38
O=C(Nc1nc2ccccc2s1)c1cccc(S(=O)(=O)N2CCc3ccccc32)c1	-1	i	-6	-13	-18	2
CN(C)S(=O)(=O)N1CCC(Oc2ccc(C(=O)N3CCCCCCC3)cc2)CC1	3	?	-2	4	9	-1
CCN(CC)C(C)C(=O)Nc1c2c(cc3c1CCC3)CCC2 (stereo unspecified)	-4	+	-3	-2	-7	-2
COc1ccccc1N=Nc1c(O)[nH]c2ccc(Br)cc12	-1	+	1	-41	-133	38
O=C(c1cc(C2CC2)nn1-c1ccccc1)N1CCN(S(=O)(=O)c2cccc(F)c2)CC1	-3	i	-2	-1	4	1

Assay outcomes from PubChem BioAssay.
